ChEMBL document CHEMBL4765368, “Structure guided design and synthesis of furyl thiazolidinedione derivatives as inhibitors of GLUT 1 and GLUT 4, and evaluation of their anti-leukemic potential” (Eur J Med Chem, 2020)

Experiments:
[1] = molecular target: T1, Solute carrier family 2, facilitated glucose transporter member 1 (Homo sapiens) (UniProt P11166); assay: Inhibition of transport activity of human GLUT1 expressed in hexose transporter deficient VW4000fgy1 yeast cells assessed as reduction in transporter-mediated [14C]-hexose uptake into cells at 100 uM measured after 10 mins by scintillation counting method relative to control; assay type: cell-based
T1 sequence (whole entry): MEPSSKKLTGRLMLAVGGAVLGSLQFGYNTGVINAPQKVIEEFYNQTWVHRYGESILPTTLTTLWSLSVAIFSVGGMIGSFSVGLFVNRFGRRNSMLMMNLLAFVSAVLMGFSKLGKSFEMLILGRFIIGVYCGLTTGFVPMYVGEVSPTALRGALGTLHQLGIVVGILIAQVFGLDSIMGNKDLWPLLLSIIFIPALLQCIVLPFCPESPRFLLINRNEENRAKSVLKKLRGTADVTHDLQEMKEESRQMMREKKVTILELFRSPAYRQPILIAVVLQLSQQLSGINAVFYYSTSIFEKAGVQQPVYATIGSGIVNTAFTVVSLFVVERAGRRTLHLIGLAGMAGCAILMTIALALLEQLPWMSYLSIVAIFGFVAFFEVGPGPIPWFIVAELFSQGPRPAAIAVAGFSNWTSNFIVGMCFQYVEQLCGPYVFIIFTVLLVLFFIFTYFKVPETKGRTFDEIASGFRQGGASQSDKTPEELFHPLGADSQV
Summary of the method: (§1)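 The hxt0 yeast strain expressing one human GLUT was grown at 30 °C and resuspended in PBS pH 7.4 at OD600 ~10. Uptake was started with 14C-glucose at 5 mM final (GLUT1, GLUT4) or 14C-fructose at 10 mM final (GLUT5). It was quenched after 10 min with ice-cold 0.1 M KPi/0.1 M LiCl pH 5.5, filtered and counted by scintillation. Compound at 100 μM with 1% DMSO; DMSO control and phloretin 200 μM (GLUT1/4) or MSNBA 100 μM (GLUT5) as references. Triplicates.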

[2] = molecular target: T2, Solute carrier family 2, facilitated glucose transporter member 4 (Homo sapiens) (UniProt P14672); assay: Inhibition of transport activity of human GLUT4 expressed in hexose transporter deficient […] erg4 yeast cells assessed as reduction in transporter-mediated [14C]-hexose uptake into cells at 100 uM measured after 10 mins by scintillation counting method relative to control; assay type: cell-based; summary of the method: as §1
T2 sequence (whole entry): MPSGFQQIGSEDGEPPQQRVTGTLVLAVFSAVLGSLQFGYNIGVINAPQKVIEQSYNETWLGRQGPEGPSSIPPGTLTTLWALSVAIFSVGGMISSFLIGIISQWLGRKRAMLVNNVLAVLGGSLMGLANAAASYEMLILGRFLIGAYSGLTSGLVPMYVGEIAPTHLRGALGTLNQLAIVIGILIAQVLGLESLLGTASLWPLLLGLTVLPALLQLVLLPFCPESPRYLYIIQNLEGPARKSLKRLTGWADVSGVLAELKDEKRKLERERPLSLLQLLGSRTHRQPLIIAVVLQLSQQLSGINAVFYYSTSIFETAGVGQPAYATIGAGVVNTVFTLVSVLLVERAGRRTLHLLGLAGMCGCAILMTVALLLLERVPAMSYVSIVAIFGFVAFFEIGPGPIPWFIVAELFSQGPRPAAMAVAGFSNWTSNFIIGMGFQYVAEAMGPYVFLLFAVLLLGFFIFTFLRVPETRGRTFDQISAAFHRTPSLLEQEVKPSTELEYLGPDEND

[3] = molecular target: T3, Solute carrier family 2, facilitated glucose transporter member 1 (Homo sapiens, UniProt P11166); assay: Inhibition of transport activity of human GLUT1 expressed in hexose transporter deficient VW4000fgy1 yeast cells assessed as reduction in transporter-mediated [14C]-hexose uptake into cells measured after 10 mins by scintillation counting method; assay type: cell-based
T3 sequence (P11166 whole entry): T1 sequence (whole entry)
Summary of the method: (§2)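 GLUT1 (VW4000fgy1) or GLUT4 (VW4000fgy1erg4) hxt0 yeast were grown on maltose and then glucose and resuspended in PBS pH 7.4 at OD600 ~10. Compound was used at 0.1–100 μM, final 1% DMSO. Uptake of 5 mM 14C-glucose over 10 min was stopped with ice-cold quench buffer, filtered and counted by scintillation. IC50 was taken from dose-response curves of three independent measurements.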

[4] = molecular target: T4, Solute carrier family 2, facilitated glucose transporter member 4 (Homo sapiens, UniProt P14672); assay: Inhibition of transport activity of human GLUT4 expressed in hexose transporter deficient W4000fgy1 erg4 yeast cells assessed as reduction in transporter-mediated [14C]-hexose uptake into cells measured after 10 mins by scintillation counting method; assay type: cell-based; summary of the method: as §2
T4 sequence (P14672 whole entry): T2 sequence (whole entry)

KCL-22 = assay: Cytotoxicity against human KCL-22 cells assessed as reduction in cell viability measured after 48 hrs by Hoechst 33342/propidium iodide staining based imaging analysis; assay type: functional
Summary of the method: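 Cells were seeded at 10,000 per well (HS-27 at 3,000) in 10% FBS RPMI (leukemic lines) or DMEM (MDA-MB-231, HS-27). Compound in DMSO (1% v/v final) at 0.5–100 µM for 48 h. Hoechst 33342 and PI were added 2 h before automated imaging; dead cells were co-stained. Quadruplicates. CC50 was taken by linear interpolation between the two concentrations nearest 50% death.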

[5] = Selectivity index, ratio of CC50 for human HS27 cells to CC50 for human CCRF-CEM cells
Summary of the method: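 Ratio of HS-27 CC50 to CCRF-CEM CC50. Both came from Hoechst/PI differential nuclear staining imaging after 48 h exposure to 0.5–100 µM, in quadruplicate, with 10,000 CEM or 3,000 HS-27 cells/well. Each CC50 was estimated by linear interpolation between the two concentrations nearest 50% cell death.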

[6] = molecular target: T5, Histone deacetylase 8 (Homo sapiens) (UniProt Q9BY41); assay: (§3) Inhibition of recombinant human His6/SUMO-tagged HDAC8 expressed in Escherichia coli (BL21) DE3 pLysS assessed as residual activity at 50 uM using Boc-Lys(trifluoroacetyl)-AMC as substrate preincubated for 60 mins followed by substrate addition and measured after 60 mins by fluorescence assay relative to control; details: time 120.0 min
T5 sequence (whole entry): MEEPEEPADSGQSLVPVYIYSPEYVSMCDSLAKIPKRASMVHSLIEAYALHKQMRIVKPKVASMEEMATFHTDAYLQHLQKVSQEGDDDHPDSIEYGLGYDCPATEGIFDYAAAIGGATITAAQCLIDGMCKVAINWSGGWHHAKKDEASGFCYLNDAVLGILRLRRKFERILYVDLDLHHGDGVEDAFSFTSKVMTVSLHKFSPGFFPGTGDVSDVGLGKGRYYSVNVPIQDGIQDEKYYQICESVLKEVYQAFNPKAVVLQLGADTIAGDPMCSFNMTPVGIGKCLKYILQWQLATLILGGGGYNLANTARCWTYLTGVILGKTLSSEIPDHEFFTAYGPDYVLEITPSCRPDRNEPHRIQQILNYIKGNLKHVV
Summary of the method: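 20 μM Boc-Lys(trifluoroacetyl)-AMC was then added for 60 min at 30 °C, the reaction stopped with 1.7 μM SATFMK and developed with 0.4 mg/ml trypsin, and AMC fluorescence read at Ex 350/Em 450 nm. Triplicates; percent relative activity.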

[7] = molecular target: Histone deacetylase 4 (Homo sapiens) (UniProt P56524); assay: as §3, with “N-terminal GST-tagged HDAC4 (627 to end residues)” for “His6/SUMO-tagged HDAC8”, “baculovirus infected Sf9 insect cells” for “Escherichia coli (BL21) DE3 pLysS”; details: time 120.0 min
Histone deacetylase 4 (Homo sapiens), sequence (P56524 whole entry): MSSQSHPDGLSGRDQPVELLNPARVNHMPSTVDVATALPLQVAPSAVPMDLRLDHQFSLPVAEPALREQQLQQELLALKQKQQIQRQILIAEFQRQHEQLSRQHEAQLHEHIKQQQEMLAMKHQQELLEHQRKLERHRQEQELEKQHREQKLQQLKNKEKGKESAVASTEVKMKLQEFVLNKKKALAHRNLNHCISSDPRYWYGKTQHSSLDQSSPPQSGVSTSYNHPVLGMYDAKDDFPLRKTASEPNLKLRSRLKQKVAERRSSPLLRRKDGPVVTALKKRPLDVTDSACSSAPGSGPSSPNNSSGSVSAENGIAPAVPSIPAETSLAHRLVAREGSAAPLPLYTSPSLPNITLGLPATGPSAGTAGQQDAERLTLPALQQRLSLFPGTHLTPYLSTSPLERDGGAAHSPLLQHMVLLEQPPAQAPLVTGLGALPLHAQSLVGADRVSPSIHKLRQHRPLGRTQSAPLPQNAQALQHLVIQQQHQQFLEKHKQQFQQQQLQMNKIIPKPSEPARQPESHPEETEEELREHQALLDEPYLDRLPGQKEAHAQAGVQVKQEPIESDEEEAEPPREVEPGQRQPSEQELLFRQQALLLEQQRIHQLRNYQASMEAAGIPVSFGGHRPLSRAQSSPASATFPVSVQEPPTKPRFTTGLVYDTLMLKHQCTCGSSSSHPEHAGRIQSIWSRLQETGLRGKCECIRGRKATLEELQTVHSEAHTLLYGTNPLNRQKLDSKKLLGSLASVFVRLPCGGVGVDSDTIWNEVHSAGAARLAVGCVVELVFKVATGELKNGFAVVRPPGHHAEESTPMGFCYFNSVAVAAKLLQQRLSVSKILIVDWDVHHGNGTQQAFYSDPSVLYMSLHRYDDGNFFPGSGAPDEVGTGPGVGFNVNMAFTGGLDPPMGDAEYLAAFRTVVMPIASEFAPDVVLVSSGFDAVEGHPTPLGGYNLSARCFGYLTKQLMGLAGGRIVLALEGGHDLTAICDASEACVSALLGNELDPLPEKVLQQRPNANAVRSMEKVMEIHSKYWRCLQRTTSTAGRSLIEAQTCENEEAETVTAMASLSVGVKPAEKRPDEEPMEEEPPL

Compound	inhibition [1]	inhibition [2]	IC50 [3]	IC50 [4]	CC50 (KCL-22)	Selectivity Index [5]	Activity [6]	Activity [7]
O=C(CN1C(=O)S/C(=C/c2ccco2)C1=O)Nc1nc2ccccc2s1	100%	> 50%	11.4 µM	6.8 µM	15.3 µM	> 25.8	> 50%	> 50%
O=C(CN1C(=O)S/C(=C/c2ccco2)C1=O)Nc1ccc(Cl)c(Cl)c1	> 50%	> 50%	14.7 µM	152 µM	72.2 µM	> 12.8	> 50%	> 50%
